The target of test [1] is T1, Gonadotropin-releasing hormone receptor (Rattus norvegicus) (UniProt P30969).
T1 sequence (whole entry): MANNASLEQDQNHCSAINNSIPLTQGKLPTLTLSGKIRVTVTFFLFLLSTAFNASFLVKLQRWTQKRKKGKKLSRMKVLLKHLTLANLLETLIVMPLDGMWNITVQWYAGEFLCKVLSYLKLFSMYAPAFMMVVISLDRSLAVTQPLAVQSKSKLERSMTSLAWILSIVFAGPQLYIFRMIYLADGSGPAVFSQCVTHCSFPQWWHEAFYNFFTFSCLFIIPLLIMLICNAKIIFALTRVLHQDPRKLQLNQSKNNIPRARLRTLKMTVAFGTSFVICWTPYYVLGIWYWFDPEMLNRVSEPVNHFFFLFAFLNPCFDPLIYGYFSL
In words: Antagonist activity at LH-RH receptor in Sprague-Dawley rat pituitary gland assessed as change in LH-RH-induced luteinizing hormone release at 100 ug/ml preincubated for 2 hrs followed by LH-RH addition at 5th and 6th hr 5 mins post drug addition and measured every hour for 4 hrs by RIA. The essentials: (§1)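 Two pituitaries from 20-day-old female rats were incubated in 1 mL lactated Ringer's at 37 °C with shaking for 6 h, with medium replaced hourly. Analogue was added in hours 3–6. LH-RH at 0.3 ng/mL was added in hours 5–6, 5 min after the analogue. LH and FSH were measured by RIA against the LER-1240-2 or FSH standard and reported as Δ ng/mL ± SEM with p values.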

Test [2] has as its target T1, Gonadotropin-releasing hormone receptor (Rattus norvegicus). Nature of the test: Agonist activity at LH-RH receptor in Sprague-Dawley rat pituitary gland assessed as change in luteinizing hormone release at 100 ug/ml incubated for 4 hrs measured every hour for 4 hrs by RIA. The essentials:
(§2)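 Two pituitaries from 20-day-old female rats per beaker, in 1 mL lactated Ringer's at 37 °C with shaking, 6 h total. Medium was replaced hourly. After two preincubation hours the analogue was present alone in hours 3–6 (peptide in µg/mL of medium). LH and FSH were measured by RIA as ng of LH-LER-1240-2 or FSH standard, given as Δ ± SEM with p values.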

Test [3] has the same target. In words: Antagonist activity at LH-RH receptor in Sprague-Dawley rat pituitary gland assessed as change in LH-RH-induced follicle-stimulating hormone release at 100 ug/ml preincubated for 2 hrs followed by LH-RH addition at 5th and 6th hr 5 mins post drug addition and measured every hour for 4 hrs by RIA. In a few lines: as §1
Test [4] shares this target. In words: Agonist activity at LH-RH receptor in Sprague-Dawley rat pituitary gland assessed as change in follicle-stimulating hormone release at 100 ug/ml incubated for 4 hrs measured every hour for 4 hrs by RIA. In a few lines:
as §2

For test [5] the target is unchanged. In words: Antagonist activity at LH-RH receptor in Sprague-Dawley rat pituitary gland assessed as change in LH-RH-induced luteinizing hormone release at 10 ug/ml preincubated for 2 hrs followed by LH-RH addition at 5th and 6th hr 5 mins post drug addition and measured every hour for 4 hrs by RIA. The essentials:
as §1

For test [6] the target is unchanged. In words: Antagonist activity at LH-RH receptor in Sprague-Dawley rat pituitary gland assessed as change in LH-RH-induced luteinizing hormone release at 1 ug/ml preincubated for 2 hrs followed by LH-RH addition at 5th and 6th hr 5 mins post drug addition and measured every hour for 4 hrs by RIA. The essentials:
as §1

For test [7] the target is unchanged. Nature of the test: Antagonist activity at LH-RH receptor in Sprague-Dawley rat pituitary gland assessed as change in LH-RH-induced follicle-stimulating hormone release at 10 ug/ml preincubated for 2 hrs followed by LH-RH addition at 5th and 6th hr 5 mins post drug addition and measured every hour for 4 hrs by RIA. In a few lines: as §1
Test [8] shares this target. Nature of the test: Antagonist activity at LH-RH receptor in Sprague-Dawley rat pituitary gland assessed as change in LH-RH-induced follicle-stimulating hormone release at 1 ug/ml preincubated for 2 hrs followed by LH-RH addition at 5th and 6th hr 5 mins post drug addition and measured every hour for 4 hrs by RIA. The essentials: as §1

Square brackets hold non-standard residues; d marks the D form. Peptide text beside a SMILES is read from it. pGlu = O=C1CC[C@@H](C(=O)O)N1

Consider `CC(C)C[C@H](NC(=O)CNC(=O)[C@H](Cc1ccc(O)cc1)NC(=O)[C@H](CO)NC(=O)[C@H](CC(N)=O)NC(=O)[C@H](CC(C)C)NC(=O)[C@@H]1CCC(=O)N1)C(=O)N[C@@H](CCCNC(=N)N)C(=O)N1CCC[C@H]1C(=O)NCC(N)=O` ([pGlu]LNSYGLRPG-NH2), for which the Activity was 185 ng/mL in test [1], 18 ng/mL in test [2], 2300 ng/mL in test [3] and -1270 ng/mL in test [4].

As to `CC(C)C[C@H](NC(=O)[C@@H]1CCC(=O)N1)C(=O)N[C@@H](C)C(=O)N[C@@H](CO)C(=O)N[C@@H](Cc1ccc(O)cc1)C(=O)N[C@H](C)C(=O)N[C@@H](CC(C)C)C(=O)N[C@@H](CCCNC(=N)N)C(=O)N1CCC[C@H]1C(=O)NCC(N)=O`, the Activity in test [5] is 149 ng/mL; in test [1], 115 ng/mL; in test [2], 13 ng/mL; in test [6], 230 ng/mL; in test [7], 8150 ng/mL; in test [3] it was 5850 ng/mL. In addition, the Activity is -351 ng/mL in test [4] and 7020 ng/mL in test [8].

As to `CCNC(=O)[C@@H]1CCCN1C(=O)[C@H](CCCNC(=N)N)NC(=O)[C@H](CC(C)C)NC(=O)[C@@H](C)NC(=O)[C@H](Cc1ccc(O)cc1)NC(=O)[C@H](CO)NC(=O)[C@H](C)NC(=O)[C@H](CC)NC(=O)[C@@H]1CCC(=O)N1`, the Activity in test [5] was 56 ng/mL; in test [1] it was 62 ng/mL; in test [2] it was -3 ng/mL; in test [6], 157 ng/mL; in test [7], 2970 ng/mL; in test [3], 1780 ng/mL. For the same molecule, the Activity worked out at 184 ng/mL in test [4] and 2610 ng/mL in test [8].

With `CC(C)C[C@H](NC(=O)CNC(=O)[C@H](Cc1ccc(O)cc1)NC(=O)[C@H](CO)NC(=O)[C@H](CO)NC(=O)[C@H](CC(C)C)NC(=O)[C@@H]1CCC(=O)N1)C(=O)N[C@@H](CCCNC(=N)N)C(=O)N1CCC[C@H]1C(=O)NCC(N)=O` ([pGlu]LSSYGLRPG-NH2), the Activity in test [5] is 88 ng/mL; in test [1], 90 ng/mL; in test [2], -7 ng/mL; in test [7], 6540 ng/mL; in test [4], -367 ng/mL.

`CC(C)C[C@H](NC(=O)CNC(=O)[C@H](Cc1ccc(O)cc1)NC(=O)[C@H](CO)NC(=O)[C@H](CC(C)C)NC(=O)[C@@H](NC(=O)[C@@H]1CCC(=O)N1)[C@@H](C)O)C(=O)N[C@@H](CCCNC(=N)N)C(=O)N1CCC[C@H]1C(=O)NCC(N)=O` ([pGlu]TLSYGLRPG-NH2): the Activity in test [5] is 180 ng/mL; in test [1], 180 ng/mL; in test [2], 14 ng/mL; in test [7], 3080 ng/mL; in test [3], 3230 ng/mL; in test [4], 699 ng/mL.

`CCNC(=O)[C@@H]1CCCN1C(=O)[C@H](CCCNC(=N)N)NC(=O)[C@H](CC(C)C)NC(=O)[C@@H](C)NC(=O)[C@H](Cc1ccc(O)cc1)NC(=O)[C@H](CO)NC(=O)[C@H](C)NC(=O)[C@@H](NC(=O)[C@@H]1CCC(=O)N1)[C@@H](C)CC`: the Activity was found to be 49 ng/mL in test [1], 42 ng/mL in test [2], 1910 ng/mL in test [3] and 1020 ng/mL in test [4].

(Values after ChEMBL document CHEMBL3272172, “Inhibition of the activity of the luteinizing hormone-releasing hormone (LH-RH) by analogues with variations at positions 2, 3, and 6 and the carboxyl terminus” (J Med Chem, 1977).)
